Assay results published in ChEMBL document CHEMBL1765020, “Synthesis and structure-affinity relationships of novel dibenzylideneacetone derivatives as probes for β-amyloid plaques” (J Med Chem, 2011).
Active and inactive are the calls of the source. The rule behind the calls is not given here.

Experiments:
Mus musculus [1] = organism: Mus musculus; experiment: Binding affinity to amyloid beta (1 to 42) aggregate in APP/PS1 transgenic C57BL/6 mouse brain by Thioflavin S fluorescent staining assay; format: tissue-based; details: C57BL6, tested as the 18F-labelled form
Summary of the method: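 The same Tg mouse sections used for autoradiography were stained with thioflavin S to locate plaques. Fluorescence was viewed by microscope: excitation 400–440 nm, dichroic 455 nm, long-pass 470 nm.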

[2] = molecular target: Amyloid-beta precursor protein (Homo sapiens) (UniProt P05067); experiment: Binding affinity to amyloid beta (1 to 42) aggregate in Alzheimer disease patient brain by immunohistochemical staining using amyloid beta antibody; details: tested as the 18F-labelled form
Summary of the method: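 Plaque presence and location in the AD patient temporal-lobe sections were confirmed by immunohistochemistry with monoclonal anti-Aβ1-42 antibody BC05.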

[3] = Displacement of [125I]IMPY from amyloid beta (1 to 42) aggregate after 2 hrs by gamma counting
Summary of the method: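 Competition binding in 1 mL PBS (0.2 M, pH 7.4). Aggregated Aβ1-42 fibrils (60 nM final) with [125I]IMPY and inhibitor at 10^-5 to 10^-10 M, added in ethanol. Nonspecific binding was defined with 1 μM IMPY. Incubated 2 h at 37 °C with shaking, then vacuum-filtered through glass fibre filters and the bound fraction gamma-counted. IC50 was converted to Ki by Cheng-Prusoff; triplicate, mean ± SD.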

Mus musculus [4] = organism: Mus musculus; experiment: Binding affinity to amyloid beta (1 to 42) aggregate in APP/PS1 transgenic C57BL/6 mouse brain after 1 hr by autoradiography; format: tissue-based; details: C57BL6, tested as the 18F-labelled form
Summary of the method: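 Paraffin brain sections from 12-month-old male C57BL6-APP/PS1 mice, with wild-type male C57BL6 controls, were deparaffinized through xylene and graded ethanol, then held 30 min in PBS (0.2 M, pH 7.4). Sections were incubated 1 h at room temperature with radiotracer (5 μCi/100 μL), washed 3 min in 40% ethanol, rinsed in water, dried and exposed to an imaging plate overnight.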

Chain of Amyloid-beta precursor protein (Homo sapiens) (P05067 whole entry): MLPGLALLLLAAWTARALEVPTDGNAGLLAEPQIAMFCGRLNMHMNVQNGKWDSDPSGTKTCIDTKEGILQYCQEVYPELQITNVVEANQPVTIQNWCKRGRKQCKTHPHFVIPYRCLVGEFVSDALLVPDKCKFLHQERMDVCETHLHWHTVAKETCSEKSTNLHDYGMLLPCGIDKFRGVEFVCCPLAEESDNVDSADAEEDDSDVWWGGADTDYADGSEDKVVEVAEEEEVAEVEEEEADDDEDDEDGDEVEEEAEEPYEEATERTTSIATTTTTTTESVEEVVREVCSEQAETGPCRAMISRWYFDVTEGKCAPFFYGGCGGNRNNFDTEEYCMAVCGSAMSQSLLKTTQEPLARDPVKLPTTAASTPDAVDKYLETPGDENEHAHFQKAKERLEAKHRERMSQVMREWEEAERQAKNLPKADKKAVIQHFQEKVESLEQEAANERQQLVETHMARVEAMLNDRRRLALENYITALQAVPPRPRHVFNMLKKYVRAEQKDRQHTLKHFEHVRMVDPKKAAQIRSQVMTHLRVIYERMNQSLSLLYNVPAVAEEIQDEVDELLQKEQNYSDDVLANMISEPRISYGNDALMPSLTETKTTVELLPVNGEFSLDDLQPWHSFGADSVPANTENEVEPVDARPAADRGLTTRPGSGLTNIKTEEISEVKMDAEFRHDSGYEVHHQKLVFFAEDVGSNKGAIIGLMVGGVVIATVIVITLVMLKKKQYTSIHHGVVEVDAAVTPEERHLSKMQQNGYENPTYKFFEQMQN

Activity (Mus musculus [1]): Active | Activity [2]: Active | Ki [3]: 6.9 nM | Activity (Mus musculus [4]): Active
SMILES: CN(C)c1ccc(/C=C/C(=O)/C=C/c2ccc(OCCOCCOCCF)cc2)cc1
